# In ChEMBL document CHEMBL1687700, “Discovery of an Orally Efficacious Imidazo[5,1-f][1,2,4]triazine Dual Inhibitor of IGF-1R and IR” (ACS Med Chem Lett, 2010):
# What was measured:
# [1] = Oral bioavailability in CD-1 mouse at 25 mg/kg administered as single dose; format: ADME, organism-based; details: in vivo
# Mus musculus [2] = assay: Inhibition of human IGF1R phosphorylation in human GEO cells xenografted in CD-1 nu/nu mouse at 20 mg/kg, po administered once daily for 14 days; format: functional; details: CD-1, GEO, 336 h
# Method in brief: (§1)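 GEO xenografts dosed orally for 14 days (qd or bid); tumors removed after last dose, up to 24 h, for pIGF-1R and pIR content relative to vehicle controls; means ± SE.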
# [3] = Antitumor activity against human GEO cells xenografted in CD-1 nu/nu mouse assessed as tumor growth inhibition at 20 mg/kg, po administered once daily for 14 days; format: functional; details: 336 h, read-out: TGI
# Method in brief: (§2)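 Nude mouse xenografts dosed orally (HCl salt in 40% w/v hydroxypropyl-β-cyclodextrin) once or twice daily for 14 days; tumor volume expressed as percentage of initial volume, mean ± SE; body weight monitored.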
# [4] = Antitumor activity against human GEO cells xenografted in CD-1 nu/nu mouse assessed as tumor growth inhibition at 10 mg/kg, po bid administered for 14 days; format: functional; details: 336 h, read-out: TGI; method in brief: as §2
# [5] = Antitumor activity against human GEO cells xenografted in CD-1 nu/nu mouse assessed as tumor growth inhibition at 5 mg/kg, po bid administered for 14 days; format: functional; details: 336 h, read-out: TGI; method in brief: as §2
# [6] = Plasma protein binding in human; format: ADME, cell-free; details: read-out: PPB (converted)
# Method in brief: (§3)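 Plasma protein binding determined by ultracentrifugation in mouse, rat and human plasma; percent bound reported.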
# [7] = Volume of distribution at steady state in rhesus monkey at 5 mg/kg, iv administered as single dose; format: ADME, organism-based, Macaca mulatta; parameters: dose 5 mg/kg, route intravenous; details: in vivo, read-out: Vdss
# Method in brief: (§4)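 Single 5 mg/kg iv dose used to derive clearance and Vss; median values reported per species (female rat, male rhesus monkey).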
# NIH3T3 = assay: Antitumor activity against mouse NIH/3T3 cells xenografted in CD-1 nu/nu mouse assessed as tumor growth inhibition at 10 mg/kg, po bid administered for 14 days; format: functional; details: NIH3T3, 336 h
# [8] = Plasma concentration in human GEO cells xenografted CD-1 nu/nu mouse at 10 mg/kg, po administered as single dose in 40% Trappsol upto 8 hrs; format: ADME, organism-based; parameters: dose 10 mg/kg, route oral
# Method in brief: (§5)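 GEO xenograft mice given a single 10 mg/kg oral dose; tumors and plasma sampled over time; tumor pIGF-1R and pIR content expressed as percentage of vehicle-treated controls alongside plasma drug level; means ± SD.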
# [9] = Cmax in rhesus monkey at 30 mg/kg, po administered as single dose; format: ADME, organism-based, Macaca mulatta; parameters: dose 30 mg/kg, route oral; details: in vivo
# Method in brief: (§6)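 Rhesus monkey (male), single oral dose of the HCl salt in 40% w/v hydroxypropyl-β-cyclodextrin vehicle; median PK parameters reported; bioavailability referenced to a 5 mg/kg iv dose.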
# [10] = Plasma protein binding in mouse; format: ADME, cell-free; details: read-out: PPB (converted); method in brief: as §3
# Mus musculus [11] = assay: Inhibition of IR phosphorylation in human GEO cells xenografted in CD-1 nu/nu mouse at 10 mg/kg, po administered as single dose in 40% Trappsol; format: functional; details: CD-1, GEO; method in brief: as §5
# Mus musculus [12] = assay: Inhibition of human IGF1R phosphorylation in human GEO cells xenografted in CD-1 nu/nu mouse at 10 mg/kg, po administered as single dose in 40% Trappsol after 16 hrs; format: functional; details: CD-1, GEO; method in brief: as §5
# [13] = AUC in CD-1 mouse at 25 mg/kg, po administered as single dose; format: ADME, organism-based; parameters: dose 25 mg/kg, route oral; details: plasma
# Method in brief: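 Single oral dose of 25 mg/kg, given as the HCl salt in 40% w/v hydroxypropyl-β-cyclodextrin, to female mice. Plasma exposure is reported as AUC (ng h/mL), with median values given. CL and Vss come from a separate 5 mg/kg iv dose.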
# Mus musculus [14] = assay: Inhibition of human IGF1R phosphorylation in human GEO cells xenografted in CD-1 nu/nu mouse at 10 mg/kg, po bid administered for 14 days; format: functional; details: CD-1, GEO, 336 h; method in brief: as §1
# [15] = Cmax in CD-1 mouse at 25 mg/kg, po administered as single dose; format: ADME, organism-based; parameters: dose 25 mg/kg, route oral; details: in vivo
# [16] = Plasma concentration in human GEO cells xenografted CD-1 nu/nu mouse at 10 mg/kg, po administered as single dose in 40% Trappsol after 16 hrs; format: ADME, organism-based; parameters: dose 10 mg/kg, route oral; method in brief: as §5
# Mus musculus [17] = assay: Inhibition of human IGF1R phosphorylation in human GEO cells xenografted in CD-1 nu/nu mouse at 5 mg/kg, po bid administered for 14 days; format: functional; details: CD-1, GEO, 336 h; method in brief: as §1
# [18] = Oral bioavailability in rhesus monkey at 30 mg/kg administered as single dose; format: ADME, organism-based, Macaca mulatta; details: in vivo; method in brief: as §6
# [19] = AUC in rhesus monkey at 30 mg/kg, po administered as single dose; format: ADME, organism-based, Macaca mulatta; parameters: dose 30 mg/kg, route oral; details: plasma; method in brief: as §6
# Mus musculus [20] = assay: Inhibition of human IGF1R phosphorylation in human GEO cells xenografted in CD-1 nu/nu mouse at 10 mg/kg, po administered as single dose in 40% Trappsol upto 8 hrs; format: functional; details: CD-1, GEO; method in brief: as §5
# [21] = Plasma protein binding in rat; format: ADME, cell-free; details: read-out: PPB (converted); method in brief: as §3
# [22] = Clearance in rhesus monkey at 5 mg/kg, iv administered as single dose; format: ADME, organism-based, Macaca mulatta; parameters: dose 5 mg/kg, route intravenous; details: in vivo; method in brief: as §4
# Mus musculus [23] = assay: Inhibition of IR phosphorylation in human GEO cells xenografted in CD-1 nu/nu mouse at 5 mg/kg, po bid administered for 14 days; format: functional; details: CD-1, GEO, 336 h; method in brief: as §1
# [24] = Oral bioavailability in CD-1 mouse at 25 mg/kg, po administered as single dose; format: ADME, organism-based; details: CD-1, mouse, in vivo
# [25] = Volume of distribution at steady state in CD-1 mouse at 5 mg/kg, iv administered as single dose; format: ADME, organism-based; parameters: dose 5 mg/kg, route intravenous; details: in vivo, read-out: Vdss
# [26] = Permeability of the compound by PAMPA assay at pH 5.0; format: ADME; details: read-out: permeability
# Method in brief: (§7)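 Parallel artificial membrane permeability assay run at pH 5.0 and pH 7.4; permeability reported in nm/s.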
# [27] = Permeability of the compound by PAMPA assay at pH 7.4; format: ADME; details: read-out: permeability; method in brief: as §7
# [28] = Cmax in CD-1 mouse plasma at 25 mg/kg, po administered as single dose; format: ADME, organism-based; parameters: dose 25 mg/kg, route oral
# [29] = Clearance in CD-1 mouse at 5 mg/kg, iv administered as single dose; format: ADME, organism-based; parameters: dose 5 mg/kg, route intravenous; details: in vivo
smiles,measurement,setting,value
C[C@]1(O)C[C@@H](c2nc(-c3ccc4ccc(-c5ccccc5)nc4c3F)c3c(N)ncnn32)C1.Cl,bioavailability,[1],100%
same,inhibition in vivo at 20 mg/kg,Mus musculus [2],> 70%
same,inhibition in vivo at 20 mg/kg,[3],85%
same,inhibition in vivo at 10 mg/kg,[4],91%
same,inhibition in vivo at 5 mg/kg,[5],31%
same,fraction unbound,[6],0.027
same,Vd,[7],0.55 L/kg
same,inhibition in vivo at 10 mg/kg,NIH3T3,100%
same,concentration at 8 h,[8],> 4 µM
same,Cmax,[9],10.8 µM
same,fraction unbound,[10],0.015
same,inhibition in vivo at 10 mg/kg,Mus musculus [11],50%
same,inhibition in vivo at 10 mg/kg,Mus musculus [12],50%
same,AUC,[13],240 µg·h/mL
same,inhibition in vivo at 10 mg/kg,Mus musculus [14],> 70%
same,Cmax,[15],35.2 µM
same,concentration at 16 h,[16],380 nM
same,inhibition in vivo at 5 mg/kg,Mus musculus [17],40%
same,bioavailability,[18],97%
same,AUC,[19],31400 ng·h/mL
same,inhibition in vivo at 10 mg/kg,Mus musculus [20],> 70%
same,fraction unbound,[21],0.034
same,clearance,[22],15 mL/min/kg
same,inhibition in vivo at 5 mg/kg,Mus musculus [23],40%
Nc1ncnn2c1c(-c1ccc3ccc(-c4ccccc4)nc3c1F)nc2[C@H]1C[C@@H](N2CCN(C=O)CC2)C1,bioavailability,[24],18%
same,Vd,[25],1.2 L/kg
same,Papp,[26],20.4 ×10⁻⁶ cm/s
same,Papp,[27],105 ×10⁻⁶ cm/s
same,Cmax,[28],3100 nM
same,clearance,[29],7 mL/min/kg
CN1CCN([C@H]2C[C@@H](c3nc(-c4ccc5ccc(-c6ccccc6)nc5c4F)c4c(N)ncnn43)C2)CC1,bioavailability,[24],27%
same,Vd,[25],4.9 L/kg
same,Papp,[26],14.5 ×10⁻⁶ cm/s
same,Papp,[27],67.2 ×10⁻⁶ cm/s
same,Cmax,[28],1900 nM
same,clearance,[29],21 mL/min/kg
